High-throughput results (PubChem BioAssay)
GPR7 antag: antagonists of human GPR7 (neuropeptides B/W receptor 1); P48145; GPR7-expressing cells, fluorescence antagonist assay; inhibition, % at 4.4 µM; actives 1.1% (n = 290,000); AID 1861; in the data active = inhibition above about 16%, passing the limit was not always enough;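 also: cells stimulated with the agonist NPW; 0% = agonist with vehicle and 100% = vehicle without agonist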
Target sequence (P48145 whole entry, looked up): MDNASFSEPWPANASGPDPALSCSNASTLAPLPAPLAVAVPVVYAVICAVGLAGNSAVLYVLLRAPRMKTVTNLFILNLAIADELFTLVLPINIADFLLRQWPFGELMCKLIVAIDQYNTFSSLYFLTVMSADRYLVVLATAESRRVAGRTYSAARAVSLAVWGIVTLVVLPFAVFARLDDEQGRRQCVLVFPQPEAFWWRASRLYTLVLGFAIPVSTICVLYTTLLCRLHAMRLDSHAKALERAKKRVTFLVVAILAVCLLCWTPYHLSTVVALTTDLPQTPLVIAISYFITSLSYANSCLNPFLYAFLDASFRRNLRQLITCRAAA
DAGLB inh: diacylglycerol lipase beta (human) inhibition | Q8NCG7 | HEK293T DAGLB membrane lysate, EnzChek fluorogenic substrate | inhibition, % at 5.17 µM | actives 0.059% (n = 340,000) | AID 504411; in the data active = inhibition above about 34%;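 also: 0% = enzyme with vehicle and 100% = wells lacking enzyme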
NS3 helicase inh: blocks Hepatitis C virus NS3 helicase unwinding | inhibition, % at 10.9 µM | NS3 helicase DNA unwinding, Cy5 molecular beacon fluorescence | actives 0.56% (n = 290,000);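 active = inhibition above the mean of all tested compounds plus 3 SD, set per campaign, cut at about 35% in these data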;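 also: 0% = DMSO wells and 100% = thioflavine S control wells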
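Assay system – hepatitis C virus NS3 helicase domain fragment enzyme · Buffer or medium – MOPS pH 6.5, MgCl2, DTT, Tween20, BSA · Reagent – Cy5/quencher beacon DNA duplex and ATP to start · Compound – single 10.9 µM dose · Timing – 1 h at 25 °C · Technique – Cy5 beacon fluorescence read at start and 1 h · Measure – % inhibition of unwinding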
core dimer inh: blocks dimerization of HCV core protein | actives 0.33% (n = 300,000) | TR-FRET GST/Flag-core106 dimerization, 1536-well | inhibition, % at 5 µM;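 active = inhibition above the mean of all tested compounds plus 3 SD, set per screening campaign, cut at about 45% in these data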
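System – GST-tagged and Flag-tagged HCV core protein residues 1-106 · Repeats – one well for each compound · Technique – TR-FRET 671 and 617 nm emission · Doses – one concentration, 5 µM, in 0.5% DMSO · Times – 4 h, 22.5 °C incubation · Also added – Eu donor and XL665 acceptor anti-tag antibodies · Measure – percent inhibition of core106 dimerization signal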
FID counter: counter-screen for HCV NS3 helicase inhibitors: DNA intercalator displacement; DNA fluorescent intercalator displacement, fluorescence; inhibition, % at 7.9 µM; actives 0.17% (n = 290,000); in the data active = inhibition above about 37%;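 also: 0% = vehicle and 100% = reference compound; higher means more ethidium bromide displaced from hairpin DNA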
GRK2 aptamer HTS: blocks RNA aptamer binding to human GRK2. bead flow cytometry, FAM-aptamer displacement from GRK2. inhibition of aptamer binding, % at 10 µM. actives 0.59% (n = 330,000). AID 488847;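 active = inhibition of aptamer binding above 40%, roughly 3 SD of noise, on plates passing a quality check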;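 also: median bead fluorescence of bound FAM aptamer so fluorescent compounds give negative values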
Starred values were filed as active, the others as inactive; nt = no result shown. Sampled rows, rich in hits. Any-hit rate of the full collection: about 2.2%.

SMILES | GPR7 antag | DAGLB inh | NS3 helicase inh | core dimer inh | FID counter | GRK2 aptamer HTS
COc1ccc2oc(C(=O)NC(C)c3ccccn3)c(C)c2c1 (stereo unspecified) | nt | -4 | nt | nt | nt | 0
O=C(Cc1cccs1)Nc1ccc(S(=O)(=O)N2CCCCC2)cc1 | 3 | -4 | 7 | 72* | -13 | 0
CCCCN(CC)CCNC(=O)CCC(=O)Nc1ccc2nc(N3CCN(C)CC3)cc(C)c2c1 | 5 | 0 | -1 | -5 | 41* | 0
COc1ccccc1-c1ccc(/C=C2/C=C(C)OC2=O)o1 | -11 | -1 | 15 | 13 | -28 | 0
CCCCn1c(SCc2cccc([N+](=O)[O-])c2)nc2ccsc2c1=O | 3 | -10 | 8 | 11 | 1 | 1
COCC(=O)N1CCc2ccc(NC(=O)c3ccc(C(F)(F)F)cc3)cc2C1 | -14 | 0 | -9 | -2 | -18 | 0
Cc1ccccc1NC(=O)c1c(C)[nH]c(=S)c(C#N)c1-c1ccco1 | 2 | 7 | 49* | 16 | 22 | 1
COc1ccc(C(=O)Nc2nnc(Cc3ccccc3)s2)c(OC)c1 | 6 | -6 | -5 | 68* | -21 | 0
O=C(NCCN1CCc2ccccc2C1)C1CCN(S(=O)(=O)N2CCC3(CC2)OCCO3)CC1 | -8 | 3 | 6 | -6 | 1 | 0
CCN(C(=O)CN1C(=O)S/C(=C\C=C\c2ccccc2)C1=O)C1CCS(=O)(=O)C1 (stereo unspecified) | -2 | -2 | -15 | 46* | -50 | 0
Cc1cccc(OCCNC(=O)CCc2ccccc2)c1 | nt | nt | nt | -1 | nt | 0
COc1ccc(C2NC(=S)NC3=C2CCCC3=C2SCCS2)cc1 (stereo unspecified) | 3 | 0 | 8 | 48* | -23 | 1
Cc1cc(C(=O)OCC(=O)Nc2sc3c(c2C#N)CCC(C)C3)c2ccccc2n1 (stereo unspecified) | -3 | 0 | 32 | 53* | -6 | 0
Nc1cccc2c1C(=O)N(CCOc1ccccc1F)C2=O | -4 | -3 | -2 | 0 | -2 | 4
O=C(/C=C/c1ccco1)Nc1cccc(NC(=O)/C=C/c2ccco2)n1 | -8 | 3 | 26 | 49* | -18 | 5
COc1ccccc1/C=C(/CC(=O)NCc1ccc(F)cc1)c1nc2ccccc2s1 | 17 | -16 | 2 | 67* | -22 | 0
CCOc1ccc(NC(=O)c2ccc(N3CC4CC(C3)c3cccc(=O)n3C4)c(NC(=O)c3ccncc3)c2)cc1 (stereo unspecified) | -7 | 4 | -2 | 6 | -64 | 0
NC(=O)[C@@H]1CCCNc2c(I)cc([N+](=O)[O-])cc2C(=O)N[C@@H](CCCN=C(N)N)C(=O)N[C@@H](CCCN=C(N)N)C(=O)N1 | 17 | nt | -70 | -9 | 47* | 0
CNC(=O)Nc1cccc(C(F)(F)F)c1 | -19 | 0 | 3 | 0 | 4 | 0
O=C(COC(=O)Cc1ccc(S(=O)(=O)N2CCOCC2)s1)Nc1ccc(F)cc1F | nt | 1 | nt | nt | nt | 2
CCN(CC(=O)Nc1cc(Cl)ccc1C)C(=O)C1COc2ccccc2O1 (stereo unspecified) | nt | 1 | nt | nt | nt | 5
Cc1cc(C)cc(NC(=O)NN2C(C)CCCC2C)c1 (stereo unspecified) | -2 | 2 | -18 | -2 | -34 | 100*
COCCN1C(=O)C(=O)/C(=C(/O)c2ccc(S(=O)(=O)N3CCCCC3)cc2)C1c1ccc(OC)cc1 (stereo unspecified) | 3 | 3 | 21 | 0 | -63 | 1
Cc1cc(Nc2ccccc2)nc(NCc2ccccc2)n1 | 37* | 1 | -89 | -8 | 22 | 0
Cc1nc(C)c(-c2ccc(SCC(=O)Nc3cccc(Cl)c3C)nn2)s1 | -9 | -2 | 2 | -17 | -31 | 5
SMILES | GPR7 antag | DAGLB inh | NS3 helicase inh | core dimer inh | FID counter | GRK2 aptamer HTS
Cc1occc1C(=O)N/N=C/c1ccc(-c2ccccc2)cc1 | -10 | -6 | 6 | 0 | -15 | 1
CCSc1ncnc2c1sc1nc(-c3ccco3)c3c(c12)CC(C)(C)OC3 | -6 | nt | 27 | 65* | -3 | 1
CCOc1cc(C(=O)OCC(=O)NCc2ccco2)cc(OCC)c1OCC | -15 | -9 | 25 | 52* | -23 | 2
CC(=O)c1ccc(S(=O)(=O)NC2CCCCCCC2)cc1 | -1 | 0 | 18 | -23 | -28 | 2
C/C(=C\c1ccc(C)o1)C(=O)c1c(C)cc(C)[nH]c1=O | 20* | 0 | 19 | 12 | -6 | 4
COC(=O)c1ccc(S(=O)(=O)NCc2ccccn2)n1C | -12 | 1 | -6 | -1 | -2 | 3
COc1cc2c(c(OC)c1O)C(=O)CO2 | 7 | -2 | 11 | 7 | 0 | 0
O=C(O)CCn1c(SCc2ccccc2)nc2ccccc21 | -7 | -1 | 10 | -4 | -6 | 0
CC1CCC2(CC1)NC(=O)N(CC(=O)NC(=O)Nc1ccc3c(c1)OCCO3)C2=O (stereo unspecified) | 20* | -3 | 3 | -6 | -16 | 0
Cn1ccnc1SCC(=O)Nc1sccc1C#N | -2 | 0 | 9 | 71* | -7 | 4
COc1ccc2oc(C(=O)Nc3nc(-c4ccccn4)cs3)c(C)c2c1 | nt | -6 | nt | 56* | nt | 4
CC(=O)c1cc(C#N)c(SCCC(C)C)nc1C | -6 | -9 | 4 | 5 | -3 | 0
O=C(O)c1[nH]c2ccccc2c1C(c1ccccc1)c1c(C(=O)O)[nH]c2ccccc12 | -5 | 16 | -31 | 4 | -26 | 51*
CCOC(=O)C1CCCN(CCC(=O)Nc2ccccc2)C1 (stereo unspecified) | 3 | -1 | 8 | 3 | 0 | 0
CC(=O)Nc1ccc(O)cc1[N+](=O)[O-] | -2 | -3 | 13 | -10 | -6 | 0
CC(C)NC(=O)c1ccc2c(=O)n(CC3CCCO3)c(=S)[nH]c2c1 (stereo unspecified) | 17* | 2 | 5 | 0 | -9 | 0
